Usually IC50 stands for the concentration that gives 50% inhibition. The CC50 is the concentration giving 50% cytotoxicity.

17 compounds from ChEMBL document CHEMBL1125737, “Synthesis and anti-HIV activities of low molecular weight aurintricarboxylic acid fragments and related compounds” (J Med Chem, 1991) can be followed below.

Each structure is given as a SMILES string. Converted amounts (≈) assume the structure as drawn.

Data set [1] relates to Human immunodeficiency virus 1. Nature of the data set: Inhibitory concentration for cytopathicity of HIV-1 (HTLV-IIIB) in MT-4 cells. The class given is functional, organism-based. Particulars: Human immunodeficiency virus 1, MT4.
In data set [2] the test system is HuT78. The data set can be described thus: Inhibitory concentration that reduced the number of gaint cells by 50% between HIV-2 infected HUT-78 cells and uninfected MOLT-4 cells. The class given is functional, cell-based. Particulars: Homo sapiens. The essentials:
(§1)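 MOLT-4 cells were cocultured with an equal number of HUT-78/HTLV-IIIB or HUT-78/LAV-2ROD cells at various compound concentrations for 24 h. Giant cells were counted microscopically and analysed by laser flow cytometry. The value is the concentration reducing giant cell number by 50%, as the mean of at least three experiments.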

In data set [3] the test system is HuT78. Nature of the data set: Inhibitory concentration that reduced the number of gaint cells by 50% between HIV-1 infected HUT-78 cells and uninfected MOLT-4 cells. The class given is functional, cell-based. Particulars: Homo sapiens. The essentials:
as §1

The test system of data set [4] is Human immunodeficiency virus 2. The data set can be described thus: Inhibitory concentration for cytopathicity of HIV-2 (LAV-2ROD) in MT-4 cells. Particulars: Human immunodeficiency virus 2, MT4. The data set is classed as functional, organism-based. For orientation: Protection from cytopathic effect is a common read-out in antiviral testing.
Data set [5] can be described thus: 50% cytotoxic concentrations for mock-infected MT-4 cells. Particulars: human. The class given is cell-based, MT4. The essentials:
(§2)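 Mock-infected MT-4 cells were exposed to the compounds. Viability was read by a tetrazolium (MTT) colorimetric method in 96-well microtrays. The value is the concentration that is 50% cytotoxic, given as the mean of at least three experiments.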

The test system of data set [6] is Human immunodeficiency virus 1. Nature of the data set: Inhibitory concentration for cytopathicity of HIV-1 (HTLV-IIIB) in CEM cells. The data set is classed as functional, organism-based. Particulars: Human immunodeficiency virus 1, CCRF-CEM. The essentials:
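HIV-1 (HTLV-IIIB)-infected CEM cells were treated with the compounds. Cell viability was determined by a tetrazolium (XTT) assay. The 50% inhibitory concentration for cytopathicity is the mean of at least three experiments.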

Data set [7] is described as follows: 50% cytotoxic concentrations for mock-infected MT-4 cells. Particulars: human. The data set is classed as cell-based, MT4. In outline:
as §2

The test system of data set [8] is HuT78. Nature of the data set: Inhibitory concentration that reduced the number of gaint cells by 50% between HIV-1 infected HUT-78 cells and uninfected MOLT-4 cells. Particulars: Homo sapiens. The data set is classed as functional, cell-based. The essentials:
as §1

Data set [9] deals with HuT78. Nature of the data set: Inhibitory concentration that reduced the number of gaint cells by 50% between HIV-2 infected HUT-78 cells and uninfected MOLT-4 cells. The class given is functional, cell-based. Particulars: Homo sapiens. In outline:
as §1

`O=C(O)c1cc(C(c2ccc(O)c(C(=O)O)c2)c2ccc(O)c(C(=O)O)c2)ccc1O`: the IC50 in data set [1] is over 100 µg/mL; in the data set with HuT78 [2], 15 µg/mL (≈ 35.3 µM); in the data set with HuT78 [3] it was over 100 µg/mL; in data set [4], 13 µg/mL (≈ 30.6 µM); in data set [6], 32.5 µg/mL (≈ 76.6 µM). Further, the CC50 in data set [5] is 256 µg/mL (≈ 603 µM).

For the compound `Cc1cc(Cc2cc(C)c(O)c(C(=O)O)c2)cc(C(=O)O)c1O`, the IC50 in data set [1] was over 100 µg/mL; in [4], over 100 µg/mL; in [6], 55.5 µg/mL (≈ 175 µM). In data set [5], the CC50 is over 100 µg/mL.

As for `Cc1cc(C(c2cc(C)c(O)c(C(=O)O)c2)c2cc(C)c(O)c(C(=O)O)c2)cc(C(=O)O)c1O`, the IC50 in data set [1] was 80 µg/mL (≈ 172 µM); with HuT78 [2], over 20 µg/mL; with HuT78 [3], over 20 µg/mL; in data set [4] it was 67 µg/mL (≈ 144 µM); in data set [6], over 186 µg/mL. In addition, the CC50 in [5] worked out at 82 µg/mL (≈ 176 µM).

For `O=C(O)c1cc(Cc2cc(Br)c(O)c(C(=O)O)c2)cc(Br)c1O`, the IC50 in [1] and in data set [4] was over 100 µg/mL each time. The CC50 in data set [7] is over 100 µg/mL.

Consider `COC(=O)c1cc(C(c2ccc(O)c(C(=O)OC)c2)c2ccc(O)c(C(=O)OC)c2)ccc1O`, for which the IC50 in data set [1] is over 100 µg/mL; with HuT78 [2], over 100 µg/mL; with HuT78 [3], over 100 µg/mL; in [4], over 100 µg/mL; in data set [6] it was over 78 µg/mL. The CC50 in [5] stood at 52 µg/mL (≈ 111 µM).

With `O=C(O)c1cc(Cc2cc(C(=O)O)c(O)c3ccccc23)c2ccccc2c1O`, the IC50 in [1] was 75 µg/mL (≈ 193 µM); in the data set on HuT78 [8] it was over 20 µg/mL; in [4], 79 µg/mL (≈ 203 µM); in [6] it was 20 µg/mL (≈ 51.5 µM); in the data set on HuT78 [9] it was over 20 µg/mL. Moreover, in data set [7], the CC50 is 73 µg/mL (≈ 188 µM).

For `O=C(O)c1cccc(Cc2cccc(C(=O)O)c2O)c1O`, the results for the 50% inhibitory concentration (IC50) in [1], in data set [4] and in data set [6] were over 100 µg/mL, over 100 µg/mL and over 125 µg/mL, respectively. Further, the CC50 in data set [7] is over 100 µg/mL.

With `O=C(O)c1cc(Cc2ccc(O)c(C(=O)O)c2)ccc1O`, the figures for the IC50 in [1], in [4] and in data set [6] were over 100 µg/mL, over 100 µg/mL and over 276 µg/mL, respectively. Besides, the CC50 in [7] is over 100 µg/mL.

Consider `O=C(O)c1cc(Cc2cc(Cl)c(O)c(C(=O)O)c2)cc(Cl)c1O`, for which the IC50 in data set [1] is over 100 µg/mL; in [4], over 100 µg/mL; in [6], 117 µg/mL (≈ 328 µM). The compound also gave a CC50 in data set [7] of over 100 µg/mL.

As for `Cc1cc(C(O)(c2cc(C)c(O)c(C(=O)O)c2)c2cc(C)c(O)c(C(=O)O)c2)cc(C(=O)O)c1O`, the IC50 in data set [1] is over 100 µg/mL; in [4] it was over 100 µg/mL; in data set [6] it was over 205 µg/mL. Also, the CC50 in [5] is over 100 µg/mL.

On to `COC(=O)c1cc(C(c2cc(C)c(O)c(C(=O)OC)c2)c2cc(C)c(O)c(C(=O)OC)c2)cc(C)c1O`, for which the IC50 in data set [1] and in data set [4] was over 100 µg/mL each time. In data set [5], this compound had a CC50 of over 100 µg/mL.

Consider `O=C(O)c1cc(Br)cc(Cc2cc(Br)cc(C(=O)O)c2O)c1O`, for which the figures for the IC50 in data set [1], in [4] and in data set [6] were over 100 µg/mL, over 100 µg/mL and 72.1 µg/mL (≈ 162 µM), respectively. In data set [7], the CC50 is over 100 µg/mL.

For the compound `O=S(=O)([O-])c1cc(Cl)cc(Cc2cc(Cl)cc(S(=O)(=O)[O-])c2O)c1O.[Na+].[Na+]`, the concentration for half-maximal inhibition (IC50) in [1] was over 100 µg/mL; in the data set on HuT78 [2] it was over 100 µg/mL; with HuT78 [3], over 100 µg/mL; in data set [4], over 100 µg/mL; in data set [6], 123 µg/mL. For the same compound, the CC50 in data set [5] was over 100 µg/mL.

In the case of `COC(=O)c1cc(C(O)(c2ccc(O)c(C(=O)OC)c2)c2ccc(O)c(C(=O)OC)c2)ccc1O`, the IC50 is over 100 µg/mL in [1]; over 100 µg/mL with HuT78 [2]; over 100 µg/mL in the data set with HuT78 [3]; over 100 µg/mL in data set [4]; over 78 µg/mL in data set [6]. Further, in data set [5], the 50% cytotoxic concentration (CC50) came to 66 µg/mL (≈ 137 µM).

Turning to `O=C(O)c1cc(C(O)(c2ccc(O)c(C(=O)O)c2)c2ccc(O)c(C(=O)O)c2)ccc1O`, the IC50 in data set [1] was over 100 µg/mL; in the data set with HuT78 [2] it was 15 µg/mL (≈ 34.1 µM); with HuT78 [3], over 100 µg/mL; in data set [4], 15 µg/mL (≈ 34.1 µM); in [6], 50.4 µg/mL (≈ 114 µM). This compound also came in with a CC50 in [5] of 248 µg/mL (≈ 563 µM).

For the compound `O=C(O)C1=CC(=C(c2ccc(O)c(C(=O)O)c2)c2ccc(O)c(C(=O)O)c2)C=CC1=O` [AURINTRICARBOXYLIC ACID], the IC50 is 1.1 µg/mL (≈ 2.6 µM) in data set [1], 4 µg/mL (≈ 9.47 µM) in the data set with HuT78 [2], 0.85 µg/mL (≈ 2.01 µM) in [4] and 2.1 µg/mL (≈ 4.97 µM) in data set [6]. In data set [5], this compound displayed a CC50 of 280 µg/mL (≈ 663 µM).

For the compound `CC1=C/C(=C(/c2cc(C)c(O)c(C(=O)[O-])c2)c2c(Cl)ccc(S(=O)(=O)[O-])c2Cl)C=C(C(=O)[O-])C1=O.[Na+].[Na+].[Na+]` [CHROME AZUROL S], the midpoint of inhibition in [6], the IC50, lay at 50.2 µg/mL.
